Assays:
WT LIMK1-NanoLuc = WT LIMK1-NanoLuc (Homo sapiens, UniProt P53667); experiment: LIMK1 NanoBRET target engagement assay, WT; assay type: cell-based; settings: HEK293T cells, 0.5 μM K-10 tracer, 3 h
Summary of the method: (§1)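 HEK293T cells in Opti-MEM without phenol red with 1% FBS (2x10^5 cells/mL) were transfected with WT or C349A LIMK1-NanoLuc plasmid (1 μg/mL) plus carrier DNA (9 μg/mL) for 20 h at 37 °C/5% CO2. K-10 tracer and test compound (diluted from 1000x DMSO stocks) were added for 3 h at 37 °C. Donor 450 nm and acceptor 610 nm were read after substrate/inhibitor (2 min, RT). Untransfected background was subtracted, mBU calculated, then normalized to DMSO. Triplicate wells.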

C349A LIMK1-NanoLuc = C349A LIMK1-NanoLuc (Homo sapiens, UniProt P53667, C349A); experiment: LIMK1 NanoBRET target engagement assay, C349A; assay type: cell-based; settings: HEK293T cells, C349A-LIMK1 mutant, 3 h
Summary of the method: as §1

Chain of WT LIMK1-NanoLuc (P53667 whole entry): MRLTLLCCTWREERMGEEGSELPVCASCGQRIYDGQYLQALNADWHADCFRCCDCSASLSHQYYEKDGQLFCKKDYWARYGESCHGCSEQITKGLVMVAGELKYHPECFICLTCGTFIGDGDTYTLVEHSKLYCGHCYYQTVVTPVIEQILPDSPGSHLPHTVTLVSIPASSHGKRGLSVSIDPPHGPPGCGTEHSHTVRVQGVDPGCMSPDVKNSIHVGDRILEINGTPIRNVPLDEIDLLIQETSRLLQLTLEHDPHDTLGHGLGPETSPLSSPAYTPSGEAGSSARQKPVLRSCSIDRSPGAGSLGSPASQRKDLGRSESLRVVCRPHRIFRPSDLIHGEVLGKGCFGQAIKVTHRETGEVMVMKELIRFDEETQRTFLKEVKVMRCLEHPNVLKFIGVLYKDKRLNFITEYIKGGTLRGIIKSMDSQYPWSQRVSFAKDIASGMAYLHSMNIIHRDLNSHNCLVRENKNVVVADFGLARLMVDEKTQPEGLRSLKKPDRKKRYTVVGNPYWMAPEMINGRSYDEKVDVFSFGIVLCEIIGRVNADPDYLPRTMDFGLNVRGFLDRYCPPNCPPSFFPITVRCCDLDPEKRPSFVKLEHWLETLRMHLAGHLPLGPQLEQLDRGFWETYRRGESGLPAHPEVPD
Chain of C349A LIMK1-NanoLuc (P53667 whole entry C349A): as the sequence (P53667 whole entry) above, with C349A counted along it

COc1ccc(N(C(=O)Nc2c(C)cccc2C)c2cc(Nc3ccc(N4CCN(C)CC4)cc3)ncn2)c(OC)c1 [HG-9-91-01]
BRET signal (NanoBRET K-10 tracer) (WT LIMK1-NanoLuc): decreased NanoBRET signals
BRET signal (NanoBRET K-10 tracer) (C349A LIMK1-NanoLuc): decreased NanoBRET signals

Source: PMC11684312 (Nature chemistry, 2024)
